Measurements gathered from unrelated publications.
Each line is one published result; the experiments were not run side by side. Values after ≈ are worked out from the molar mass of the structure shown.

C/C(=N/NC(=O)c1cn(-c2ccccc2)nc1-c1ccc(Br)cc1)c1c(O)cc(C)oc1=O  MIC (Bacillus subtilis; microbial growth): 70 µg/mL (≈ 138 µM)
O=C(Nc1ccc(Cl)cc1)c1ccc(COC(Cn2ccnc2)c2ccc(Cl)cc2Cl)cc1 (stereo not shown)  MIC80 (Nakaseomyces glabratus; microbial growth, broth dilution): 0.125 µg/mL (≈ 0.25 µM)
[H]/N=C(/N)N[C@H]1[C@H](O)[C@@H](O)[C@H](O[C@@H]2O[C@@H](C)[C@](O)(C=O)[C@H]2O[C@@H]2O[C@@H](CO)[C@H](O)[C@@H](O)[C@@H]2NC)[C@@H](N/C(N)=N\[H])[C@@H]1O  inhibition zone (Bacillus subtilis; microbial growth, well diffusion; MTCC121; 1000 µg/mL, 18 h): 24 mm
C=CC(=O)ON=C1C=CC(=C(C#N)c2ccccc2)C=C1  MIC (Nakaseomyces glabratus; microbial growth, broth dilution; ATCC15126; 48 h): 16 µg/mL (≈ 57.9 µM)
C/C(=N/NC(=O)c1cn(-c2ccccc2)nc1-c1ccc(Cl)cc1)c1c(O)cc(C)oc1=O  MIC (Bacillus subtilis; microbial growth): 70 µg/mL (≈ 151 µM)
CNC(C)C1CCC(N)C(OC2C(N)CC(N)C(OC3OCC(C)(O)C(NC)C3O)C2O)O1 (stereo not shown)  MIC (Bacillus subtilis; microbial growth, broth dilution): 1 µg/mL (≈ 2.09 µM)
O=C(Nc1ccc(F)cc1F)c1ccc(COC(Cn2ccnc2)c2ccc(Cl)cc2Cl)cc1 (stereo not shown)  MIC80 (Nakaseomyces glabratus; microbial growth, broth dilution): 0.03 µg/mL (≈ 0.0597 µM)
C/C(=N/NC(=O)c1cn(-c2ccccc2)nc1-c1ccc(F)cc1)c1c(O)cc(C)oc1=O  MIC (Bacillus subtilis; microbial growth): 70 µg/mL (≈ 157 µM)
O=C(Nc1cccc(Br)c1)c1ccc(COC(Cn2ccnc2)c2ccc(Cl)cc2Cl)cc1 (stereo not shown)  MIC80 (Nakaseomyces glabratus; microbial growth, broth dilution): 0.125 µg/mL (≈ 0.229 µM)
C#CCON=C1C=CC(=C(C#N)c2ccccc2)C=C1  MFC (Nakaseomyces glabratus; microbial killing, broth dilution; ATCC15126; 48 h): 32 µg/mL (≈ 123 µM)
O=C(Nc1cccc(F)c1)c1ccc(COC(Cn2ccnc2)c2ccc(Cl)cc2Cl)cc1 (stereo not shown)  MIC80 (Nakaseomyces glabratus; microbial growth, broth dilution): 0.125 µg/mL (≈ 0.258 µM)
C#CCOC(=O)ON=C1C=CC(=C(C#N)c2ccccc2)C=C1  MFC (Nakaseomyces glabratus; microbial killing, broth dilution; ATCC15126; 48 h): 16 µg/mL (≈ 52.6 µM)
OC(Cn1cncn1)(Cn1cncn1)c1ccc(F)cc1F  MIC (Cryptococcus neoformans; microbial growth, broth dilution; H99; 48 h): 8 µg/mL (≈ 26.1 µM)
CC(=O)ON=C1C=CC(=C(C#N)c2ccccc2)C=C1  MIC (Nakaseomyces glabratus; microbial growth, broth dilution; ATCC15126; 48 h): 16 µg/mL (≈ 60.5 µM)
O=C(Nc1ccc2cccnc2c1)c1ccc(COC(Cn2ccnc2)c2ccc(Cl)cc2Cl)cc1 (stereo not shown)  MIC80 (Nakaseomyces glabratus; microbial growth, broth dilution): 8 µg/mL (≈ 15.5 µM)
CCOC(=O)/C=C1/SC(N/N=C/c2c(-c3ccc(OC)cc3)nc3ncccn23)=NC1=O  inhibition zone (Bacillus subtilis; microbial growth, well diffusion; ATCC6051; 100 µg/mL): 11 mm
